Screens from PubChem BioAssay.
Only some compounds are listed: those with a hit (about 4.7% of all), similar ones and a draw of the others.
RGS4 block = inhibitors of human RGS4. HEK293 M3R/RGS4 inducible, Fluo-4 calcium flux; stronger effect = higher value; triggered by carbachol at its EC20. B-score at 10 µM. hit rate 0.45% among 310,000;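 active = B-score, a plate-corrected calcium signal, over three deviations above library mean, with baseline fluorescence within five deviations of library mean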;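 note: RGS4 expression induced by doxycycline in cells with stable M3 receptor; B-score is computed from the integrated fluorescence ratio over baseline after carbachol; higher B-score means a larger calcium signal and so more RGS4 inhibition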
Target sequence (P49798 whole entry, looked up): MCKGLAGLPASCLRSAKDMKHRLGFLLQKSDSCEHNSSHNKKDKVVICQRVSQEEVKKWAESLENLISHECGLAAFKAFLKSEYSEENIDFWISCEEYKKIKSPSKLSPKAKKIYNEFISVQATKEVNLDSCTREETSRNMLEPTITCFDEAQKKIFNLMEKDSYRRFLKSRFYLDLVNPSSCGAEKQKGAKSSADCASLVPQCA
MrgX1 allo act = allosterically activates human MrgX1 receptor signaling. Q96LB2. MrgX1-HEK293, Fluo-4 calcium flux, FDSS; stronger effect = higher value. B-score at 10 µM. hit rate 0.63% among 310,000. AID 588675;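 active = plate-corrected calcium response at least 3 library SD above typical, normal starting fluorescence, not activating the receptor alone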;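 note: compound read alongside a low EC10 to EC30 dose of BAM8-22 agonist; peak minus trough fluorescence over baseline measured at the second addition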
Target sequence (Q96LB2 whole entry, looked up): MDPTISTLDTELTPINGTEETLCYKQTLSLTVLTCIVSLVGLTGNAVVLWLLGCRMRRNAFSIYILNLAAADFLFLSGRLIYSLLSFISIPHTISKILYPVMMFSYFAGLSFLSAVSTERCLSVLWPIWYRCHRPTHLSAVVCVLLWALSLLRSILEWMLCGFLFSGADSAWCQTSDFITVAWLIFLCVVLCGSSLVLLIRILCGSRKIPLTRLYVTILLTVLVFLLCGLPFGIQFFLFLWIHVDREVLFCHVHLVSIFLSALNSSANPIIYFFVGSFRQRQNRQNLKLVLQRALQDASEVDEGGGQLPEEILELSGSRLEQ
RGS4 pot = potentiators or activators of RGS4 | HEK293 M3R/inducible RGS4, carbachol calcium flux Fluo4; stronger effect = lower value | B-score at 10 µM | hit rate 0.92% among 310,000 | AID 463111;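 active = B-score of the integrated calcium signal more than 4 SD below the library mean, with starting fluorescence not abnormally high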;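 note: negative B-score means reduced calcium response which marks RGS4 activation or potentiation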
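Assay system: HEK293 FlpIn-TREx cells, stable M3R, doxycycline-inducible RGS4 / Probe or stimulus: carbachol, ECmax concentration / Times: overnight RGS4 induction, 30 min dye load 37 °C, 20 min compound RT / Signal: kinetic calcium fluorescence imaging with Fluo4-AM dye, 2 µM / Measure: Agonist-evoked peak-minus-minimum fluorescence over baseline, integrated ratio, B score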
Cl transport mod = modulators of human KCC2 chloride dependent transport; hit rate 2.2% among 190,000; AID 1456; KCC2 cells, thallium flux FluoZin-2 fluorescence; B-score of Tl+ flux slope (higher = more flux/activation; lower = inhibition) at 10 µM;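 active = thallium flux slope and its plate-corrected score both differing from the plate sample mean at a set confidence after two filtering rounds, in either direction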;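 note: slope of fluorescence scaled to starting intensity during 10 to 20 s after thallium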
MrgX1 agonist = agonists of human MrgX1 receptor | Q96LB2 | MrgX1-HEK293 cells, Fluo-4 calcium fluorescence, agonist mode; stronger effect = higher value | B-score at 10 µM | hit rate 0.44% among 310,000 | AID 588627;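 active = calcium response B-score plate-corrected fluorescence ratio at least 3 library SD, with starting fluorescence B-score inside 5 SD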
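Assay system: MrgX1-expressing HEK293 cells / Amount: fifteen thousand cells per well / Doses: test compound in the initial addition of three / Timing: cells plated overnight, dye loaded 0.5 h 37 °C, 0.5 h room temperature / Technique: kinetic calcium dye fluorescence, Fluo-4 NW / Control set: positive and negative controls per plate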
MrgX1 antagonist = blocks BAM8-22 activation of human MrgX1 receptor. Q96LB2. MRGX1-HEK293 calcium flux, Fluo-4, BAM8-22 antagonism; stronger effect = lower value. B-score at 10 µM. hit rate 1.3% among 310,000. AID 588676;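 active = calcium-response B-score plate-corrected more than 3 library SD below zero, starting fluorescence within 5 deviations, no agonist response on first addition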;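 note: peak minus trough fluorescence over baseline after final BAM8-22 challenge near maximal dose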
KCC2 secondary = KCC2 (human) modulation, secondary assay; hit rate 15% among 3,700; AID 1713; HEK293-KCC2, thallium flux, FluoZin2 fluorescence; stronger effect = higher value; normalised thallium flux (F/F0 slope) at 10 µM; shares compounds with Cl transport mod;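 active = thallium flux slope above the same plate's solvent-only control mean plus 3 SD; inconclusive = the two replicate wells disagree; inactive = no significant difference from solvent-only control wells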
KCC2 bumet counter = bumetanide-insensitive thallium flux in KCC2 cells with ouabain, counter-screen; shares compounds with Cl transport mod; HEK293-KCC2 + bumetanide/ouabain, thallium flux FluoZin2; stronger effect = higher value; normalized thallium flux at 10 µM; hit rate 49% among 3,700; AID 1714;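 active = thallium entry rate above the same plate's blocked-transporter control wells by more than 3 SD; inconclusive = the two repeat wells disagree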;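 note: raw slope of fluorescence over initial fluorescence between 10 and 20 s after thallium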
KCC2 secondary2 = confirmation of human KCC2 transport modulators; AID 1715; normalized thallium flux at 10 µM; hit rate 23% among 3,700; shares compounds with Cl transport mod; HEK293-KCC2, thallium flux FluoZin2 fluorescence; actives lie on both sides; F/F0 rise rate, 10–20 s post-thallium;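 active = thallium flux slope more than 3 SD above or below the plate's solvent-only control mean, mostly below; inconclusive = the two repeat wells disagreed; inactive = no significant shift from solvent-only controls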;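 note: raw slope with 0.1% DMSO as baseline and bumetanide as block control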
HEK293 Tl flux = parental HEK flux effect, counter-screen. thallium flux rate (normalised fluorescence) at 10 µM. shares compounds with Cl transport mod. HEK293 parental cells, thallium flux FluoZin2, ouabain; baseline-ratio fluorescence slope, 10–20 s after thallium. hit rate 46% among 3,700. AID 1716;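 active = thallium flux rate significantly above the same plate's solvent-only control wells, beyond their mean plus 3 SD; inconclusive = the two replicate wells gave conflicting results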
KCC2 ouabain = modulates human KCC2 on retest with ouabain | HEK293-KCC2, thallium flux FluoZin2 fluorescence; bidirectional: low = inhibitor, high = activator | shares compounds with Cl transport mod | hit rate 48% among 3,700 | raw Tl+ flux slope (below DMSO = inhibition, above = activation) at 10 µM | AID 1717;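 active = thallium flux slope beyond 3 SD from same-plate DMSO control mean in most replicates, usually higher, sometimes lower; inconclusive = repeat tests gave conflicting results; inactive = no significant difference from controls in most replicates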;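 note: slope of initial-normalized fluorescence between seconds 10 and 20 after thallium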
HEK293 Tl flux2 = acts in parental HEK cells, second KCC2 counter-screen | shares compounds with Cl transport mod | HEK293 parental, thallium flux FluoZin-2 fluorescence slope | thallium flux slope at 10 µM | hit rate 33% among 3,700 | AID 1718;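 active = thallium flux slope above the same plate's solvent-control mean plus 3 SD in both duplicate wells; inconclusive = duplicate wells that disagreed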;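 note: run without ouabain in cells lacking the KCC2 cotransporter; slope of fluorescence scaled to its starting value between 10 and 20 s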
The depositor's hits bear a star; i = inactive; ? = inconclusive; . = no result shown.

SMILES	RGS4 block	MrgX1 allo act	RGS4 pot	Cl transport mod	MrgX1 agonist	MrgX1 antagonist	KCC2 secondary	KCC2 bumet counter	KCC2 secondary2	HEK293 Tl flux	KCC2 ouabain	HEK293 Tl flux2
Cc1ccc(NC(=O)N2CCCC2C(=O)Nc2c(C)cc(C)cc2C)cc1 (configuration not stated)	i	i	i	.	i	i	.	.	.	.	.	.
O=C(NCc1cccc(Cl)c1)c1ccc2c(c1)OCO2	i	i	i	0.031	i	i	.	.	.	.	.	.
O=C(O)C(c1ccccc1)N1C(=O)/C(=C/c2cccs2)SC1=S (configuration not stated)	i	i	i	-1.8	i	i	.	.	.	.	.	.
Cn1c(Cc2c[nH]c3ccccc23)n[nH]c1=S	i	i	i	.	i	i	0.0063	0.0061	0.028	?	?	0.0092
COc1cc(-c2nc(CN3CCCCC3CCNC(C)=O)c(C)o2)ccc1F (configuration not stated)	i	i	i	0.34	i	i	.	.	.	.	.	.
Cc1csc(=O)n1CC(=O)OCC(=O)c1c(N)n(CC(C)C)c(=O)n(C)c1=O	i	i	i	.	i	i	.	.	.	.	.	.
CCc1ccc(-c2cn(C3CCCCC3)c(=S)[nH]2)cc1	i	i	i	6*	i	i	0.019	0.05*	0.03	0.012*	0.023*	?
Cc1ccc(-c2nn(Cc3ccccc3)cc2/C=C/C(=O)O)cc1	i	i	i	-4.5*	i	i	0.0095	0.0063	0.025*	0.0082	0.013*	0.012
CCCCCCCn1c(NC(=O)CC)nc2ccccc21	i	i	i	6.5*	i	i	?	0.027*	0.031	0.011*	0.025	0.011*
O=C(/C=C/c1ccc(Cl)cc1)N1CCN(c2ccc(Cl)cc2[N+](=O)[O-])CC1	i	i	i	.	i	i	.	.	.	.	.	.
S=c1nc[nH]c2c1cnn2-c1ccccc1	i	i	i	149*	i	i	0.052*	0.16*	0.067*	0.093*	0.11*	0.051*
O=C(NC(=S)N1CCc2ccccc21)c1ccc(Br)o1	i	i	i	65*	i	i	0.063*	0.086*	0.09*	0.098*	0.09*	0.11*
O=C(NC1CCS(=O)(=O)C1)c1ccc(N2CCCCC2)c([N+](=O)[O-])c1 (configuration not stated)	i	i	i	.	i	i	.	.	.	.	.	.
Cc1[nH]c2ccccc2c1Cc1n[nH]c(=S)o1	i	i	i	-3.4*	i	i	0.0086	0.0062	0.022*	0.0067	0.041*	0.0096
CC1Cc2ccccc2N1C(=O)CO/N=C/c1ccccc1OC(F)F (configuration not stated)	i	i	i	-5.6*	i	i	0.0062	?	0.023*	?	0.013*	0.01
Cc1cc2nc(N3C(=O)CNC3=S)sc2cc1C	i	i	i	19*	i	i	0.019*	0.058*	0.038	0.026*	0.041*	0.015*
Cc1ccc(COc2ccccc2-c2cc(C(=O)N/N=C/c3cccnc3)[nH]n2)cc1	i	i	i	-5.5*	i	i	0.0064	0.0055	?	?	0.012*	0.011
O=C(N/N=C/c1ccccn1)c1ccc(Cl)c(Cl)c1	i	i	i	.	i	i	.	.	.	.	.	.
CCCCNC(=S)N/N=C/c1cc(C)ccc1C	i	i	i	4.3*	i	i	?	0.0091*	0.035	0.012*	?	0.014*
O=C(NC(=S)Nc1ccc2oc(=O)ccc2c1)c1ccco1	i	i	i	22*	i	i	0.0059	0.049*	0.044*	0.03*	0.046*	0.029*
Cc1ccc(C(=O)NCCCNC(=O)c2ccccc2C)cn1	i	i	i	.	i	i	.	.	.	.	.	.
CN(CCCC(=O)NCc1ccc2c(c1)OCO2)S(=O)(=O)c1ccc([N+](=O)[O-])cc1	i	i	i	.	i	i	.	.	.	.	.	.
O=C(O)CC/C(=C\c1ccccc1[N+](=O)[O-])c1nc2ccccc2s1	i	i	i	-4.1*	i	i	0.0092	0.0072	?	0.0065	0.012*	0.01
O=C(CSc1nnc(CNc2ccc(F)cc2)o1)c1ccccc1	i	i	i	-3.8*	i	i	0.0063	0.006	0.029	0.0069	0.017	0.0093
COc1ccc(C2CC2/C(C)=N/OC(=O)C2CC2)cc1 (configuration not stated)	i	i	i	-0.24	i	i	.	.	.	.	.	.
SMILES	RGS4 block	MrgX1 allo act	RGS4 pot	Cl transport mod	MrgX1 agonist	MrgX1 antagonist	KCC2 secondary	KCC2 bumet counter	KCC2 secondary2	HEK293 Tl flux	KCC2 ouabain	HEK293 Tl flux2
Cc1ccc(NC(=O)CN2CCCC2)cc1Br	i	i	i	.	i	i	.	.	.	.	.	.
Cc1ccc(C)c(NC(=S)N/N=C2\CCc3ccccc32)c1	i	i	i	24*	i	i	0.014*	0.075*	0.034	0.071*	0.043*	0.018*
CC(Sc1nnc2ccccn12)C(=O)NCc1ccc2c(c1)OCO2 (configuration not stated)	i	i	i	0.51	i	i	.	.	.	.	.	.
CCOc1ccc(/C=C2/C(=N)N3OC(C)=CC3=NC2=O)cc1OC	i	i	i	-0.042	i	i	.	.	.	.	.	.
CC(OC(=O)Cc1ccc(Br)cc1)C(=O)NC1CCCCC1C (configuration not stated)	i	i	i	.	i	i	.	.	.	.	.	.
Cc1cc2oc(=O)cc(CN3CCOCC3)c2cc1C	i	i	i	6.9*	i	i	0.0062	0.0053	0.026*	0.0076	0.018	0.011
